The structures appear in SMILES notation.

The target in assay [1] is T1, Beta-carbonic anhydrase 1 (Mycobacterium tuberculosis) (UniProt P9WPJ7).
T1 sequence (whole entry): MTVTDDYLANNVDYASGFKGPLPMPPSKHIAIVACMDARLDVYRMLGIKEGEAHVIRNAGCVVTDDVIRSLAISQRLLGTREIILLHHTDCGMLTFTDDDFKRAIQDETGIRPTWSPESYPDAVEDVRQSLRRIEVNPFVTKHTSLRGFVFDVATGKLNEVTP
Kind of assay: Binding affinity to recombinant Mycobacterium tuberculosis Rv1284 expressed in Escherichia coli BL21-Al cells assessed as change in melting temperature by SYPRO Orange dye based differential scanning fluorimetric method. (In general: DSF heats the sample and reads unfolding from a dye or from intrinsic fluorescence.)

The target of assay [2] is T2, Carbonic anhydrase 2 (Mycobacterium tuberculosis) (UniProt P9WPJ9).
T2 sequence (whole entry): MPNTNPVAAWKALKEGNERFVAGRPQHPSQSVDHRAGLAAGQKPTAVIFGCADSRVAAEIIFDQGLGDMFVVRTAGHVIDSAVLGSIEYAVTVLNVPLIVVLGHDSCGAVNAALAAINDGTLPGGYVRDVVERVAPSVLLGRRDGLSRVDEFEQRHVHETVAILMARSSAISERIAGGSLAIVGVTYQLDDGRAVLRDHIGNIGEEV
As to the kind of experiment: Inhibition of recombinant Mycobacterium tuberculosis N-terminal Hi-tagged Rv3588c expressed in Escherichia coli BL21-Al cells assessed as enzyme residual activity at 25 uM measured for 10 secs by m-cresol purple staining based stopped-flow CO2 hydration assay relative to control. In short, it runs like this: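 Rv3588c with an N-terminal His tag, purified by QA52 anion exchange and then Ni-NTA at pH 8.0, and dialysed into 100 mM NaCl, 20 mM HEPES pH 7.5. Stopped-flow CO2 hydration followed by m-cresol purple absorbance. Sample buffer was 100 mM Na2SO4, 25 mM TAPS pH 8.5, 5 μM protein plus compound, mixed 1:1 with CO2-saturated water. Initial rates over the first 10 s, at least five traces each.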

Assay [3] addresses T1, Beta-carbonic anhydrase 1 (Mycobacterium tuberculosis). As to the kind of experiment: Inhibition of recombinant Mycobacterium tuberculosis Rv1284 expressed in Escherichia coli BL21-Al cells assessed as enzyme residual activity at 25 uM measured for 10 secs by m-cresol purple staining based stopped-flow CO2 hydration assay relative to control. In short, it runs like this: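 Untagged Rv1284, purified by QA52 anion exchange at pH 8.0 and SP-Sepharose cation exchange at pH 4.5, and dialysed into 100 mM NaCl, 20 mM HEPES pH 7.5. Stopped-flow CO2 hydration with m-cresol purple read-out. Sample buffer was 100 mM Na2SO4, 25 mM TAPS pH 8.5, 5 μM enzyme plus compound, mixed 1:1 with CO2-saturated water. Initial rates from the first 10 s, at least five traces.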

For assay [4], the target named is Carbonic anhydrase 2 (Homo sapiens) (UniProt P00918). Kind of assay: Inhibition of recombinant human carbonic anhydrase 2 expressed in Escherichia coli BL21 (DE3) assessed as enzyme residual activity at 25 uM measured for 10 secs by m-cresol purple staining based stopped-flow CO2 hydration assay relative to control. In outline:
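Codon-optimised synthetic human CA II gene expressed in bacteria. Activity measured by stopped-flow CO2 hydration, monitoring m-cresol purple absorbance. Sample buffer was 100 mM Na2SO4, 25 mM TAPS pH 8.5, 5 μM protein with compound, mixed 1:1 with CO2-saturated water. Initial rates over the first 10 s, from at least five traces per compound.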

The target in assay [5] is T2, Carbonic anhydrase 2 (Mycobacterium tuberculosis). As to the kind of experiment: (§1) Inhibition of recombinant Mycobacterium tuberculosis N-terminal Hi-tagged Rv3588c expressed in Escherichia coli BL21-Al cells measured for 10 secs by m-cresol purple staining based stopped-flow CO2 hydration assay. In short, it runs like this: (§2)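 His-tagged Rv3588c in stopped-flow CO2 hydration with m-cresol purple read-out, in 100 mM Na2SO4, 25 mM TAPS pH 8.5 against CO2-saturated water. Five compound concentrations, starting from […]. Initial rates taken over the first 10 s. Dose-response data fitted to a curve.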

The target in another assay is T3, Carbonic anhydrase 2 (Mycobacterium tuberculosis, UniProt P9WPJ9).
T3 sequence (P9WPJ9 whole entry): T2 sequence (whole entry)
The assay is described as §1. In short, it runs like this:
as §2

Regarding `CC(C)CCNC1=C(Cl)C(=O)c2ccccc2C1=O`, the deltaTm in assay [1] was -1.5 K. The Activity in assay [2] and in assay [3] was 103% each time.

As to `CN(C)CCCNC1=C(Cl)C(=O)c2ccccc2C1=O`, in assay [1], the deltaTm was -0.9 K. In addition, the Activity is 110% in assay [2] and 79.4% in assay [3].

In the case of `COCCNC1=C(Cl)C(=O)c2ccccc2C1=O`, in assay [1], the deltaTm was -1.5 K. Besides, the Activity in assay [2] came out at 98.8%; in assay [3] it was 67.2%.

On to `CCN(CC)CCCNC1=C(Cl)C(=O)c2ccccc2C1=O`, for which the deltaTm in assay [1] was -0.6 K. For the same compound, the Activity in assay [2] came out at 93.8%; in assay [3], 68.5%.

Consider `COC1=CC(=O)C=C(CO)C1=O`, for which the deltaTm in assay [1] turned out to be 0.1 K. The figures for the Activity in assay [2] and in assay [3] were 104% and 101%, respectively.

Take `O=C1C(Cl)=C(NCCc2ccccc2)C(=O)c2ccccc21`: in assay [1], the deltaTm is -0.7 K. Besides, the Activity in assay [2] was determined as 93.2%; in assay [3] it was 110%.

On to `O=C1C(Cl)=C(NCc2ccccc2)C(=O)c2ccccc21`, for which the deltaTm in assay [1] was -2.5 K. Also, the Activity in assay [2] came to 99.1%; in assay [3], 96.5%.

As for `O=C1C(O)=C([C@H]2CC[C@H](c3ccc(Cl)cc3)CC2)C(=O)c2ccccc21`, in assay [1], the deltaTm was -0.5 K. Besides, the results for the Activity in assay [2] and in assay [3] were 80.7% and 83.1%, respectively.

For the compound `O=C1C=C(Br)C(=O)c2ccccc21`, the Activity in assay [4] came to 109%; in assay [2] it was 68.1%; in assay [3] it was 72.2%. In addition, the deltaTm in assay [1] was -10.1 K.

In the case of `O=C1C(Cl)=C(Cl)C(=O)c2ccccc21` [Dichlon], the Activity amounted to 96.8% in assay [4], 16.1% in assay [2] and 81.5% in assay [3]. Further, the deltaTm in assay [1] is -10.2 K. Further, the Imax in assay [5] stood at 84%. The IC50 (as a rule, the concentration at which inhibition is half-maximal) at Carbonic anhydrase 2 worked out at 1200 nM.

As for `O=C1C2=C(C(=O)c3ccccc31)S(=O)(=O)CCN2`, the deltaTm in assay [1] is -0.4 K. Further, the Activity in assay [2] was determined as 80.6%; in assay [3] it was 79.5%.

`COC1=CC(=O)c2ccccc2C1=O` [2-Methoxy-1,4-naphthoquinone]: the Activity in assay [4] came to 104%; in assay [2] it was 84.5%; in assay [3], 62.3%. The deltaTm in assay [1] was -0.5 K. Moreover, the Imax in assay [5] amounted to 40%. In addition, the IC50 on Carbonic anhydrase 2 was 2300 nM.

For `O=C1C=CC(=O)c2ccccc21`, the deltaTm in assay [1] was -8.8 K. Also, the Activity came to 94.8% in assay [2] and 76.6% in assay [3].

In the case of `Clc1cc2ccccc2cc1Cl`, the deltaTm in assay [1] was found to be 1.3 K. Besides, the Activity came out at 82.8% in assay [2] and 80.3% in assay [3].

As for `O=C1C2=C(C(=O)c3ccccc31)S(=O)(=O)C=CN2`, the deltaTm in assay [1] is -1.1 K. The results for the Activity in assay [2] and in assay [3] were 78.3% and 74.6%, respectively.

The values above are taken from ChEMBL document CHEMBL4261513, “Dichloro-naphthoquinone as a non-classical inhibitor of the mycobacterial carbonic anhydrase Rv3588c” (Medchemcomm, 2017).
